TCR CD3 inh – inhibitors of human TCR-CD3 interaction | TAMRA-labeled TCR probe fluorescence, biochemical | inhibition, % at 9.4 µM | 360,000 compounds, 0.37% hits; in the data active means inhibition above about 19%;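 further: recombinant mutant TCR 2C K166C tagged with TAMRA read by polarization; 0% = receptor in buffer alone and 100% = receptor with positive control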
ABHD4 inh – inhibitors of mouse ABHD4; 370,000 compounds, 0.54% hits; purified mABHD4, FP-Rh probe fluorescence polarization; inhibition, % at 8.92 µM;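 active means inhibition exceeding the mean over every tested compound plus 3 SD, cut at about 30% in these data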;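 further: 0% = plate median of compound wells and 100% = S159A mutant with DMSO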
Target sequence (Q8VD66 whole entry, looked up): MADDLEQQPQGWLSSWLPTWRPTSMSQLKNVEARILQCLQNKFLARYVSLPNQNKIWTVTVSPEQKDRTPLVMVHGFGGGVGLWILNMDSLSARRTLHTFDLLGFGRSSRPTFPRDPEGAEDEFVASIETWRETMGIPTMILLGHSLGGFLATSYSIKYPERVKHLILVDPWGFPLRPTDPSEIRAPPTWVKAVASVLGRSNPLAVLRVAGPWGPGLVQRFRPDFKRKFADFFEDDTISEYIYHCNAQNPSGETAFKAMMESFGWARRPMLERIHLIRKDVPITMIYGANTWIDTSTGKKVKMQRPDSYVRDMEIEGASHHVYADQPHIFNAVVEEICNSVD
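System: mouse ABHD4 enzyme, wild type / Medium: HEPES pH 7.0, NaCl, Pluronic buffer / Reagent: FP-Rh activity-based fluorescent probe / Control set: S159A mutant high control, sample median low control / Detection: fluorescence polarization with parallel and perpendicular emission, 525/598 nm / Schedule: 45 min + 60 min at 25 °C / Compound dosing: 8.92 µM, single dose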
TDP2 inh – blocks human TDP2 phosphodiesterase activity | recombinant TDP2, T5PNP hydrolysis, p-nitrophenol absorbance 415 nm | O95551 | inhibition, % at 12.8 µM | 370,000 compounds, 0.34% hits;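 active means inhibition above the mean of all tested compounds plus 3 SD, set per campaign, cut at about 25% in these data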;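 further: 0% = DMSO with enzyme and 100% = buffer with substrate but no TDP2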
Target sequence (O95551 whole entry, looked up): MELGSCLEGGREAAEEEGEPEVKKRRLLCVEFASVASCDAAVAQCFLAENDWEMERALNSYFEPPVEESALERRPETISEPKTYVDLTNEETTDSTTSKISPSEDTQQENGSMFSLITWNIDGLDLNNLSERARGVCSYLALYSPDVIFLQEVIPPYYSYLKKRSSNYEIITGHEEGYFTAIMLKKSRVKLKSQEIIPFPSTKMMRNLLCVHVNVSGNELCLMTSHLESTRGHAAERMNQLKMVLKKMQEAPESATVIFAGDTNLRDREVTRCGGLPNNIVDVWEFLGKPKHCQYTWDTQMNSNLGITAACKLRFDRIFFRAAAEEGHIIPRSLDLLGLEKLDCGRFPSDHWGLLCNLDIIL
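Read-out basis: percent inhibition. System: recombinant human TDP2. Buffer or medium: Mg2+-containing Tris-HCl buffer, pH 7.5. Repeats: single replicate. Timing: reaction 2 h, 37 °C. Benchmarks: high control without enzyme, low control DMSO plus TDP2. Probe or stimulus: 5 mM T5PNP. Doses: 12.8 µM only. Measured by: epi absorbance of p-nitrophenol freed from T5PNP by hydrolysis.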
LEDGF integ inh – blocks HIV-1 LEDGF/p75-dependent DNA integration; TR-FRET IN-LEDGF/p75 DNA integration, Eu/Cy5; inhibition, % at 3.7 µM; 370,000 compounds, 0.64% hits;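 active means inhibition above the screen-wide mean plus 3 SD, cut at about 13% in these data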;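 further: signal is the Cy5 over europium emission ratio at 671 and 618 nm; 0% = plate median of compound wells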
SIAE primary – human SIAE inhibition, primary screen | SIAE FP-Rh probe binding, fluorescence polarization | inhibition, % at 9.66 µM | 370,000 compounds, 0.69% hits;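 active means inhibition above a cutoff: mean of compounds within the control limits plus 3 SD of those, cut at about 17% in these data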;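 further: 0% = plate median of compound wells and 100% = probe without SIAE protein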
HTRA1 inhibitor – HTRA1 (human) protease inhibition. Q92743. recombinant HTRA1, FP-rhodamine activity-based probe, fluorescence polarization. inhibition, % at 5.96 µM. 340,000 compounds, 0.5% hits. AID 504803; in the data active means inhibition above about 36%;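 further: 0% = enzyme with DMSO and 100% = wells lacking enzyme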
SIAE inh conf – human SIAE inhibition, confirmation | 2,300 compounds, 13% hits | shares compounds with SIAE primary | inhibition, % at 9.66 µM | SIAE FP-Rh activity-based probe, fluorescence polarization | AID 1117263;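 active means mean inhibition of the replicates above the hit cutoff set in the primary screen, cut at about 17% in these data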;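 further: 0% = SIAE with DMSO and probe and 100% = probe without SIAE; inhibitors lower polarization as more probe stays unbound to SIAE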
Numbers without * were called inactive; / = not tested or not shown. Shown are actives, neighbours in structure and some others; about 2.2% of the full set was active somewhere.

SMILES	TCR CD3 inh	ABHD4 inh	TDP2 inh	LEDGF integ inh	SIAE primary	HTRA1 inhibitor	SIAE inh conf
COc1ccc(CNCC#Cc2ccc(C(F)(F)F)cc2)c(OC)c1	/	0.6	4.1	1.9	4.3	/	/
Cc1cc(Nc2nc3ccccc3[nH]c2=O)n(-c2ccccc2)n1	0.2	-1.2	-5.9	2.9	-5.4	-8.3	/
CC[C@@H](C)[C@@H]1CN([C@@H](C)CN2CCC[C@H]2CN2C(N)=NC[C@H]2CC(C)C)C(=N)N1CCc1ccc(Cl)c(Cl)c1	-1.0	11.7	-5.9	-4.9	9.0	-0.4	/
N#Cc1c(=O)c2nc(NCCCO)ncc2n2c(=O)c3ccccc3[nH]c12	1.0	-2.5	-8.9	-0.8	-13.6	-2.8	/
Cc1nnc(NC(=O)C2CC(=O)N(c3ccc4c(c3)OCCO4)C2)s1 (configuration not stated)	0.1	0.6	-0.7	4.3	-4.2	2.8	/
Cc1cc2oc(C(=O)Nc3ccc(S(=O)(=O)Nc4ncccn4)cc3)cc(=O)c2cc1Cl	-0.2	-3.4	19.2	2.0	-4.6	7.0	/
COC(=O)c1ccc(Oc2nc3c(c(=O)n(C)c(=O)n3C)n2CCC(C)C)cc1	2.2	-2.9	-3.5	1.3	28.2*	5.0	-3.4
Cc1cccc(-c2nnc(SCC(=O)c3ccc(F)cc3)n2C)c1	/	2.5	0.0	0.6	-1.5	/	/
COC(=O)c1cc(=O)n(Cc2ccco2)c(=Nc2ccccc2)s1	3.0	-5.4	-7.3	2.7	-8.1	/	/
O=C(NCC(=O)N1CCCCCCC1)c1ccc(Cl)cc1	5.4	0.7	7.5	-1.8	4.7	-1.7	/
CC(=O)Nc1ccc(NC(=O)C2CC(=O)N=C(N)S2)cc1 (configuration not stated)	-2.0	3.8	5.2	1.2	11.0	-1.2	/
S=C(NCC1CCCO1)Nc1ccccc1 (configuration not stated)	4.2	0.8	-1.9	-0.7	21.1*	2.1	0.2
O=C(Nc1nc2ccccc2[nH]1)C12CC3CC(CC(C3)C1)C2	1.7	7.1	1.1	3.5	17.5*	-7.9	-4.9
COCCNc1nc(NCC2CCCCC2)c2sc(-c3ccccc3)cc2n1	-4.2	18.7	3.5	6.2	20.5*	/	32.2*
Cc1cc(Nc2ccccc2)n(-c2ccc(C(=O)O)cc2)n1	3.5	-3.2	0.3	6.7	23.4*	5.9	-3.5
O=C(NCc1ccccc1)O[C@H]1CC[C@@]23CCCN2C(=O)CCC[C@H]3C1	/	-0.1	-2.3	-2.3	3.3	/	/
C=CCN1[C@@H](C)[C@@H](c2ccccc2)Oc2c(Cl)cccc2S1(=O)=O	-6.5	-18.9	-4.6	2.6	-3.1	/	/
O=C(NCc1ccccc1)C(c1cccs1)N(C(=O)c1csnn1)C1CC1 (configuration not stated)	2.4	-0.1	5.1	-1.8	-5.8	2.5	/
O=C(/C=C/c1ccco1)NC1CCCC1	-3.8	-0.1	-1.9	2.4	0.6	3.0	/
O=C1CCCN1c1ccc(S(=O)(=O)N2CCCCC2)cc1	-9.3	0.2	6.3	0.2	17.2*	-5.5	-0.9
Cc1[nH]c2ccccc2c1/C=N/Nc1nc(Nc2ccccc2)nc(N2CCOCC2)n1	7.3	12.1	4.0	1.3	31.8*	-3.4	16.7
CN(C)N1C(N)=C(C#N)C(c2ccccc2F)C2=C1CC(C)(C)CC2=O (configuration not stated)	2.1	-0.5	0.5	2.9	24.8*	8.8	2.8
COc1ccc(CCNCC(=O)Nc2ccc(C)c(S(=O)(=O)N(C)C)c2)cc1	-5.8	10.5	14.3	-0.6	15.7	5.1	/
C[C@H]1[C@@H](OC(=O)Nc2ccc(Br)cc2)CC[C@@]23CCCN2C(=O)CCC[C@@H]13	/	-0.9	-7.4	-0.2	-6.2	/	/
O=C(NCCc1ccc(Cl)cc1)C(=O)c1c[nH]c2ccccc12	1.2	-13.9	6.6	0.2	3.1	-9.5	/
SMILES	TCR CD3 inh	ABHD4 inh	TDP2 inh	LEDGF integ inh	SIAE primary	HTRA1 inhibitor	SIAE inh conf
O=C(CCc1c[nH]c2ccccc12)Nc1ccc(Nc2ccncc2)cc1	-4.4	10.2	6.0	-5.5	26.1*	/	21.2*
Cn1c(=O)oc2cc(S(=O)(=O)N3CCC(C(=O)N4CCN(c5ccc(F)cc5)CC4)CC3)ccc21	1.5	3.0	2.7	-1.2	19.5*	5.2	5.4
CC(=O)c1ccc(CCCCCCCCCC(=O)O)s1	4.4	5.6	-0.2	5.4	6.6	0.5	/
O=[N+]([O-])c1ccc(O)c(-c2nc(-c3ccccc3)c(-c3cccs3)[nH]2)c1	3.7	-0.3	2.5	2.6	17.1*	2.5	6.6
CCOc1ccc(/C=N/Nc2cc(C)nc(N3CCOCC3)n2)cc1	-4.8	-13.7	-5.8	-2.6	-3.2	-1.4	/
O=C(Nc1ccc(N2CCOCC2)c(Cl)c1)c1c(F)c(F)c(F)c(F)c1F	-2.1	-4.4	6.0	-3.8	4.5	1.8	/
CN(c1cccnc1)c1ccc(NC(=O)CCc2c[nH]c3ccccc23)cc1Br	-6.5	22.5	2.3	-3.8	31.8*	/	45.1*
CCOc1ccc(C=NNc2ccc(S(=O)(=O)Nc3ccccc3C(=O)O)cc2[N+](=O)[O-])cc1	/	/	/	/	10.2	11.2	/
O=C1OC(c2ccccc2)=NC12CC2c1ccc(Cl)cc1 (configuration not stated)	-1.7	-1.1	-12.6	2.4	23.2*	7.5	70.1*
O=C(NCCc1c[nH]c2ccccc12)C(=O)c1c[nH]c2ccccc12	6.4	-7.9	-1.7	-0.1	26.6*	-19.2	-4.6
CC(C)CC(CCOCCO)NC(=O)OCc1ccccc1[N+](=O)[O-] (configuration not stated)	/	2.4	1.7	-1.9	2.9	/	/
Cc1ccccc1NC(=S)N1CCN(c2ccccc2)CC1	3.9	-0.6	0.9	4.9	17.8*	7.7	2.5
COc1cc(SSc2cc(OC)cc([N+](=O)[O-])c2N)c(N)c([N+](=O)[O-])c1	-7.7	28.8	-10.6	0.8	25.0*	17.0	2.5
Cc1nn(-c2ccccc2)c(Cl)c1/C=N/Nc1ccc(Cl)c(C(=O)O)c1	-2.0	5.3	-2.5	-1.7	6.4	-0.6	/
O=C(CCc1c[nH]c2ccccc12)NCCc1ccc2c(c1)OCCO2	-2.2	-0.4	5.6	-1.8	17.2*	-1.0	-1.8
Cc1ccc(C)c(NC(=S)NCc2ccc3c(c2)OCO3)c1	8.0	0.0	0.9	0.9	18.0*	-0.5	-2.4
COc1cc(NCc2ccccc2)c2ncn(C(C)C)c2c1	-9.6	7.2	-1.8	3.4	2.5	1.1	/
COC(=O)C1=C(C)N(Cc2ccc(Br)cc2)C(=S)NC1c1ccccc1 (configuration not stated)	-0.2	-17.1	1.8	2.5	-6.6	/	/
COc1ccc(N2C(=O)CSC2c2cccc(OC)c2OC)cc1 (configuration not stated)	7.3	6.0	5.3	-0.7	23.3*	-0.2	-7.5

Bioassay records (PubChem)
